Hits are enriched below; roughly 3.1% of the tested compounds scored in any of these assays.
rRNA inh HTS – reduced GFP signal of wild-type E. coli, primary screen, bacterial rRNA inhibitor project, GFP/RFP fluorescence, OD600, single point. 350,000 tested, 1.6% active. AID 720706, 2013. GFP signal change (wild-type ribosome), % (concentration not given with the values). E. coli WT GFP vs humanized-ribosome RFP mutants, 24 h; stronger effect = lower value; DMSO median 0, no signal -100;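 active = significant combined selectivity score with lowered wild-type GFP, culture density cut under 30%, mutant RFP and density less affected; inactive = any of these conditions unmet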
S100A4 MyoIIA – inhibitors of S100A4-myosin IIA peptide binding, primary screen, biochemical, fluorescence polarization, TAMRA-MyoIIA peptide. inhibition, % at 10.7 µM. 360,000 tested, 0.14% active. Protein S100-A4 (Homo sapiens), P26447;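 active = mean inhibition of at least 70% across replicates, with every replicate also reaching that level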
Target sequence (P26447 whole entry, looked up): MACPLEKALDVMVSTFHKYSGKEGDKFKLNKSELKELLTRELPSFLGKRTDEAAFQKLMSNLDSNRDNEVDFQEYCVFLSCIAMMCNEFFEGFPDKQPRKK
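Material: S100A4 monomer protein | Medium: HEPES pH 7.2 with CaCl2, KCl, NaCl, DTT, Triton | Reagent: Labelled myosin peptide probe, 5 nM | Doses: One dose per compound | Times: 5 min incubation before reading | Benchmarks: Neutral control DMSO, positive control TFP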
ERAP1 HTS inh – human ERAP1 aminopeptidase inhibitors, primary screen, biochemical, single point, plate reader; 340,000 tested, 0.15% active; recombinant ERAP1, Leu-AMC fluorescence, 60 min; AID 652197, 2013; inhibition, % at 10.7 µM; Endoplasmic reticulum aminopeptidase 1 (Homo sapiens), Q9NZ08;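 active = mean replicate inhibition of at least 30%, or all replicates individually reaching that 30% level; inactive = mean below 30% and not every replicate reaching it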;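 note: 0% = neutral control wells and 100% = L-leucinethiol positive control wells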
F508del corr – F508del CFTR correction, initial screen, CFBE line, single point; CFBE cells, YFP halide quenching; stimulated with forskolin plus potentiator P3; % fluorescence drop versus neutral controls; activity (quench increase), % at 7.58 µM; 350,000 tested, 0.36% active;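 active = mean added fluorescence quench of at least 8% versus neutral control, with both replicates also reaching 8%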;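 note: cells transiently co-express mutant CFTR-F508del with the halide-sensitive YFP; corrector assay measuring rescue of mutant channel to the surface after 24 h compound exposure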
SIRT5 block – SIRT5 desuccinylase inhibitors, primary screen, biochemical, fluorescence imaging, single point, set 5. NAD-dependent protein deacylase sirtuin-5, mitochondrial (Homo sapiens), Q9NXA8. Purified SirT5, succinyl-peptide AMC, trypsin-coupled fluorescence. inhibition, % at 15 µM. 330,000 tested, 1.1% active; in the data active = inhibition above about 15%
Target sequence (Q9NXA8 whole entry, looked up): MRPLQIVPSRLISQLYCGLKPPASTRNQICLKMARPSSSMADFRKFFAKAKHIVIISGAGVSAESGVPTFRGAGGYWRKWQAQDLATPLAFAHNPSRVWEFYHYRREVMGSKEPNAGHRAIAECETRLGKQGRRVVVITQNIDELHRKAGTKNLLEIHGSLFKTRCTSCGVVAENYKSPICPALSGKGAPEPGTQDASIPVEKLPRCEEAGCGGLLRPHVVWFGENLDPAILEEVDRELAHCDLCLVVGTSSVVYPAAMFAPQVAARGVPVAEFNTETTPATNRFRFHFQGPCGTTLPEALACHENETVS
Numbers without * were called inactive; / = not tested or not shown.

SMILES	rRNA inh HTS	S100A4 MyoIIA	ERAP1 HTS inh	F508del corr	SIRT5 block
C[C@@H]1CCCCO[C@H](CN(C)C(=O)Nc2ccc3c(c2)OCO3)[C@H](C)CN([C@@H](C)CO)C(=O)c2cc(NC(=O)Nc3ccc4c(c3)OCO4)ccc2O1	-2	-1	1	-2	9
O=C(c1ccccc1)N1C[C@@H]2[C@H](c3ccccc31)[C@H](CO)N2C(=O)Nc1ccccc1Cl	-5	-8	4	0	0
C[C@@H]1CN([C@H](C)CO)C(=O)Cc2cc(NC(=O)Cn3cnnn3)ccc2O[C@H]1CN(C)S(=O)(=O)c1ccccc1	2	47	5	0	7
CC(C(=O)Nc1ccc(S(=O)(=O)N2CCOCC2)cc1)N1CCN(c2ccccn2)CC1 (stereo unspecified)	3	1	2	1	29*
CCS(=O)(=O)N1CC2(C1)[C@@H](c1ccccc1)[C@H](CO)N2Cc1ccc(F)cc1	-5	-10	-5	-2	16*
Cc1ccc(NC(=O)CSc2n[nH]c(-c3ccncc3)n2)c(C)c1	3	-1	1	-2	9
C[C@H](O)C#Cc1ccc2c(c1)O[C@H](CN(C)Cc1ccccc1)[C@H](C)CN([C@@H](C)CO)S2(=O)=O	-1	-5	2	5	-1
CC[C@]12c3[nH]c4ccc(Cl)cc4c3CCN1C(=O)[C@@H](CC(=O)NCCC1=CCCCC1)C[C@@H]2C(=O)N1CCN(C(=O)C2CC2)CC1	1	-1	-2	1	18*
O=C(C[C@@H]1C[C@H]2c3cc(NC(=O)c4ccc5c(c4)OCO5)ccc3O[C@H]2[C@H](CO)O1)NCc1ccc(Oc2ccccc2)cc1	0	2	1	-1	22*
CC(C)C(=O)Nc1ccc2c(c1)C(=O)N(C)[C@H]1CC[C@@H](CC(=O)NCCc3ccccc3)O[C@@H]1CO2	-1	/	/	1	/
C=CCn1c(CCn2c3ccccc3c3ccccc32)n[nH]c1=S	-27*	0	11	/	-5
Cc1cccc(OCc2nc(C#N)c(N3CC(C)CC(C)C3)o2)c1 (stereo unspecified)	-9	-3	/	3	/
CCOc1ccc(N(CC(=O)NC(C(C)C)C(C)C)S(=O)(=O)c2ccc(OC)c(OC)c2)cc1	-30*	3	-3	-2	-2
COc1ccc(Cc2nc(-c3ccc(-n4cccc4)cc3)no2)cc1	-6	-25	0	4	/
O=C(Nc1ccc(CN2CCOCC2)cc1)c1cc(Br)ccc1Cl	-2	-5	0	1	-2
CCC1=Nc2cc(C(=O)NCC3CCCO3)ccc2Sc2ccc(Cl)cc21 (stereo unspecified)	-12	-3	-3	15*	-1
Cn1c(SCc2ccccc2)nc(C(F)(F)F)cc1=O	-23*	5	6	-3	/
CCOC(=O)Nc1cc2c(c(N)n1)N=C(c1ccccc1)CN2	19	5	2	12*	1
CC(NC(=S)Nc1ccc([N+](=O)[O-])cc1)c1ccncc1 (stereo unspecified)	-27*	2	-6	0	1
O=C(COC(=O)c1ccc([N+](=O)[O-])o1)Nc1cccc(S(=O)(=O)N2CCCCC2)c1	2	4	-2	4	2
CN1[C@H](C(=O)NCC(F)(F)F)[C@@H](CO)[C@@H]2Cn3c(ccc(-c4ccc(F)cc4)c3=O)[C@@H]21	-3	13	2	0	-2
C/C(=N/NC(=O)c1ccncc1)c1ccc(NC(=O)c2ccc(Cl)cc2Cl)cc1	-16	6	-1	-1	-2
CN(Cc1c(C(=O)N/N=C/c2c(F)cccc2Cl)nnn1-c1nonc1N)c1ccccc1	-22*	-10	-2	2	-4
C[C@H](O)C#Cc1ccc2c(c1)O[C@H](CN(C)Cc1ccc(-c3ccccc3)cc1)[C@H](C)CN([C@@H](C)CO)S2(=O)=O	-4	-3	0	0	27*
C[C@@H]1CCCCO[C@H](CN(C)S(C)(=O)=O)[C@@H](C)CN([C@@H](C)CO)C(=O)c2cc(NS(=O)(=O)c3cn(C)cn3)ccc2O1	1	5	-2	-3	0
SMILES	rRNA inh HTS	S100A4 MyoIIA	ERAP1 HTS inh	F508del corr	SIRT5 block
Cc1ccc(-c2ccc3c(c2)O[C@@H](CN(C)C(=O)Nc2ccc(F)cc2)[C@@H](C)CN([C@H](C)CO)S3(=O)=O)cc1	-2	-2	0	8.5*	4
COc1ccc(C2CC(c3cccs3)=NN2C(=O)CN2CCCCC2)cc1 (stereo unspecified)	12	-2	-9	-2	33*
O=[N+]([O-])c1ccc(NN=C(C2CC2)C2CC2)c([N+](=O)[O-])c1	-21*	2	3	3	/
C[C@H](CO)N1C[C@H](C)[C@H](CN(C)S(=O)(=O)c2ccccc2)Oc2ccc(NC(=O)Nc3ccccc3)cc2CC1=O	4	1	-6	-1	1
CC=Cc1ccc2n(c1=O)C[C@@H]1[C@@H](CO)[C@H](C(=O)NCCC)N(Cc3cccnc3)[C@H]21 (mixture of isomers)	2	2	-2	/	-7
COc1cccc(CN2[C@H](CO)[C@@H](c3ccccc3)C23CN(C(=O)C2CCCC2)C3)c1	1	-4	2	4	-2
C[C@@H]1CN([C@H](C)CO)C(=O)Cc2cc(NS(=O)(=O)c3cn(C)cn3)ccc2O[C@H]1CN(C)C	1	-4	-2	1	-1
C[C@@H]1CN([C@H](C)CO)C(=O)c2cc(C#Cc3cccnc3)cnc2O[C@@H]1CN(C)Cc1cccnc1	3	-4	9	3	5
CCOc1cccc2sc(N(CCCN(C)C)C(=O)c3ccc(S(=O)(=O)N4CCCCCC4)cc3)nc12	-24*	-4	1	1	1
COCCNC(=O)C[C@H]1C[C@@H]2c3cc(NC(=O)NC4CCCC4)ccc3O[C@@H]2[C@@H](CO)O1	6	3	-1	-2	1
O=C(Nc1ccc(Cl)c(S(=O)(=O)N2CCOCC2)c1)c1ccc2c(c1)OCO2	-23*	10	3	2	/
COC(=O)/C(C#N)=C/c1c[nH]c2ccccc12	-22*	-3	1	0	2
O=C(C[C@H]1CC[C@@H]2[C@H](COC[C@@H](O)CN2S(=O)(=O)c2ccccc2)O1)Nc1ccc(-c2ccccc2)cc1	4	2	1	8.3*	-2
CCc1cc(=O)oc2cc(OC(=O)CN3C(=O)NC4(CCCC4)C3=O)ccc12	9	-2	-67	1	-151
COc1ccc2c(c1)C(=O)O[C@@H](c1ccccc1)C[C@@H](O)C(=O)CC2	5	3	-1	-1	20*
CC=Cc1ccc2n(c1=O)C[C@@H]1[C@@H](CO)[C@H](C(=O)NCC3CC3)[C@H]2N1CC1CCOCC1 (mixture of isomers)	1	14	-4	2	-4
O=C(NC1CCCC1)N1CCCCN2[C@H](C1)[C@H](c1ccc(/C=C/c3ccccc3)cc1)[C@@H]2CO	-50	16	1	-1	28*
